Measurements pooled from the literature.
Compare with care: the assays were run in different laboratories.
TNKS: Poly [ADP-ribose] polymerase tankyrase-1 (TNKS, Homo sapiens, UniProt O95271)
NTRK3: NT-3 growth factor receptor (NTRK3, Homo sapiens, UniProt Q16288)

For `Cc1ccc(C)c(NC(=O)CSc2nnc(Cc3cc(=O)[nH]c(=O)[nH]3)n2-c2ccc(Cl)cc2)c1`, the inhibition was 3% (TNKS; enzyme activity; inhibitor; 0.1 µM).
`C[C@H]1C[C@@H](N2C(=N)N[C@](C)(c3cccc(Nc4ccc(C5CC5)nc4)c3Cl)CC2=O)CCO1` has an inhibition of 86% (Cathepsin E (CTSE, Homo sapiens, UniProt P14091); enzyme activity; inhibitor; 10 µM).
`Ic1cccc2cnccc12` gave an inhibition of 7% (TNKS; enzyme activity; inhibitor; 10 µM).
For `CNC(=O)c1cc(Oc2ccc(NC(=O)Nc3ccc(Cl)c(C(F)(F)F)c3)cc2)ccn1`, the inhibition was 9% (Dual specificity mitogen-activated protein kinase kinase 7 (MAP2K7, Homo sapiens, UniProt O14733); enzyme activity; inhibitor; 0.3 µM).
The inhibition of `OCc1cc(C(O)CNCCCCCCOCCCCc2ccccc2)ccc1O` (stereo not drawn) is reported as 11% (C-X-C chemokine receptor type 4 (CXCR4, Homo sapiens, UniProt P61073); calcium signal; antagonist; U87.CD4.CXCR4; 4 µM).
With `CN(C)C1CCN(CC#Cc2nn(C3CCCC3)c3nc(NCc4ccccc4)ncc23)C1` (stereo not drawn) the inhibition was 5% (Cyclin-dependent kinase 9, with cyclin T1 (CDK9, Homo sapiens, UniProt P50750); enzyme activity; inhibitor; FRET; 0.1 µM).
For `CC1=C(/C=C/C(C)=C/C=C/C(C)=C/C(=O)O)C(C)(C)CCC1`, the inhibition was 92% (Prothrombin (Rattus norvegicus, UniProt P18292); enzyme activity; inhibitor; 200 µg/mL).
`CCN1CCN(Cc2ccc(NC(=O)c3ccc(C)c(Oc4ccnc5[nH]ccc45)c3)cc2C(F)(F)F)CC1` gave an inhibition of -44.6% (Mitogen-activated protein kinase 3 (MAPK3, Homo sapiens, UniProt P27361); target engagement in cells; inhibitor; chemoproteomics; A-375; 0.5 µM).
The inhibition of `CN1CCN(CC(=O)Nc2cccc(C(=O)Nc3ccc4[nH]ncc4c3)c2)CC1` is reported as 23% (NTRK3; enzyme activity; inhibitor; FRET; 1 µM).
With `COC(=O)c1c(O)ccc(O)c1C(=O)c1c(O)cc2c(c1O)[C@@H]1C=C[C@]3(C2)C(=C(O)c2c(O)cc(C)cc2[C@@H]3OC(C)=O)C1=O` the inhibition was 55% (PSMB6/PSMB5/PSMB7 (Homo sapiens, UniProt P28072+P28074+Q99436); enzyme activity in cells; inhibitor; MCF7; 20 µg/mL).
The inhibition of `O=C(O)CC[C@@H](O)C(=O)O` is reported as 83% (Methylcytosine dioxygenase TET2 (Mus musculus, UniProt Q4JK59); enzyme activity; inhibitor; 50 mM).
With `O=C(Nc1ccc2[nH]ncc2c1)c1cccc(NC(=S)Nc2ccc(C(F)(F)F)cc2)c1` the inhibition was 17.3% (NTRK3; enzyme activity; inhibitor; FRET; 1 µM).
